Experimental data taken from ChEMBL document CHEMBL1142937, “Synthesis, affinity profile, and functional activity of muscarinic antagonists with a 1-methyl-2-(2,2-alkylaryl-1,3-oxathiolan-5-yl)pyrrolidine structure” (J Med Chem, 2007).

How the values were obtained:
[1] = target: T1, Muscarinic acetylcholine receptor M4 (Homo sapiens, UniProt P08173); test: Binding affinity to human cloned muscarinic receptor M4 expressed in CHO cells; format: cell-based
T1 sequence (P08173 whole entry): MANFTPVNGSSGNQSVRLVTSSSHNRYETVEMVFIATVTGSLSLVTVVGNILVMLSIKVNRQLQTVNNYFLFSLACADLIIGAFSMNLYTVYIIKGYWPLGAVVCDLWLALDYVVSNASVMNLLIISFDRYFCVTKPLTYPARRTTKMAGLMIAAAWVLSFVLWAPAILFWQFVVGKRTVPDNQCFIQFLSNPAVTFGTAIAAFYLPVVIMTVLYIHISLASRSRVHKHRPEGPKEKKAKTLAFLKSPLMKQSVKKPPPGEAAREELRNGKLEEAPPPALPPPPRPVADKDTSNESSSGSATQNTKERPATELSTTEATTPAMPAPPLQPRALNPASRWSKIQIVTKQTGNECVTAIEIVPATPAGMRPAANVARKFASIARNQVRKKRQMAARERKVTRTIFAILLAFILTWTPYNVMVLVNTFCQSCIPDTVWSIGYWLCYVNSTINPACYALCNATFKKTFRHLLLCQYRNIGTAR

[2] = target: T2, Muscarinic acetylcholine receptor M1 (Homo sapiens, UniProt P11229); test: Binding affinity to human cloned muscarinic receptor M1 expressed in CHO cells; format: cell-based
T2 sequence (P11229 whole entry): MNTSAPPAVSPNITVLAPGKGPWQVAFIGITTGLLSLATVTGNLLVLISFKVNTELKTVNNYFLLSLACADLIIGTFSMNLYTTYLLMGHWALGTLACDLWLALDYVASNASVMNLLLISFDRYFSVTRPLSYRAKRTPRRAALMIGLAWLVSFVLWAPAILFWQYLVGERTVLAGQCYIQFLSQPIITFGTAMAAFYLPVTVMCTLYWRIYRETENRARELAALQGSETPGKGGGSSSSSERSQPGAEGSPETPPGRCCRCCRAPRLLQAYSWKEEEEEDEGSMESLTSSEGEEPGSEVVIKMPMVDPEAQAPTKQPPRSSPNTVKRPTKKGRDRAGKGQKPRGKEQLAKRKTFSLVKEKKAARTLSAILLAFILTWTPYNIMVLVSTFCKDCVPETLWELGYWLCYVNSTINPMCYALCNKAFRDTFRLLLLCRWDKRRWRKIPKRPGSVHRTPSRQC

[3] = target: T3, Muscarinic acetylcholine receptor M5 (Homo sapiens, UniProt P08912); test: Binding affinity to human cloned muscarinic receptor M5 expressed in CHO cells; format: cell-based
T3 sequence (P08912 whole entry): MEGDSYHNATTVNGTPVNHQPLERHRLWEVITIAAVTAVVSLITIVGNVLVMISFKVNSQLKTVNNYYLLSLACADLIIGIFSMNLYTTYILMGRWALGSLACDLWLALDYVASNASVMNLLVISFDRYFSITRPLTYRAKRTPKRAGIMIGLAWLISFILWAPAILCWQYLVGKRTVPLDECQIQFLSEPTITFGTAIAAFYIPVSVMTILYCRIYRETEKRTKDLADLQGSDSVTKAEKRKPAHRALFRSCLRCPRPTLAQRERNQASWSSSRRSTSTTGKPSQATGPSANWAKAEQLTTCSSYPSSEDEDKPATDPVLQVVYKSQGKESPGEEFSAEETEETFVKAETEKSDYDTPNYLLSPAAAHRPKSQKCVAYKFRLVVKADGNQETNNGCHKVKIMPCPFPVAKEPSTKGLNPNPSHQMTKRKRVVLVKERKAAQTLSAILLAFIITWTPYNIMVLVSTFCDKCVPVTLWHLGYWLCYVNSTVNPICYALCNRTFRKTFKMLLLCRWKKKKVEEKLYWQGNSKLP
Method in brief: (§1)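 Equilibrium radioligand binding on CHO cells expressing the cloned human muscarinic subtype. Affinity is reported as pKi.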

[4] = tested on: Muscarinic acetylcholine receptor M4, putative (Cavia porcellus); test: Antagonist activity at putative muscarinic receptor M4 assessed as contraction of electrically-stimulated guinea pig lung strips; conditions: filed as antagonist
[5] = tested on: Muscarinic acetylcholine receptor M1, putative (Oryctolagus cuniculus); conditions: Vas deferens, filed as antagonist
[6] = target: Muscarinic acetylcholine receptor M3 (Homo sapiens, UniProt P20309); test: Binding affinity to human cloned muscarinic receptor M3 expressed in CHO cells; format: cell-based
[7] = target: Muscarinic acetylcholine receptor M3 (Cavia porcellus) (UniProt Q8VH26); test: (§2) Antagonist activity at muscarinic receptor M3 assessed as contraction of guinea pig ileum; format: functional, tissue-based; conditions: filed as antagonist
Method in brief: (§3)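 Isolated guinea pig tissue preparations (stimulated left atria, ileum, lung strips), run in vitro by a previously described protocol, with the ileum method slightly modified. Agonist dose–response curves were recorded before and after one or two antagonist concentrations. pKb = log(DR−1) − log[B], where DR is the ratio of agonist ED50 after/before antagonist. Some cases were expressed as pA2 from Schild plots constrained to slope −1.0.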

[8] = tested on: Muscarinic acetylcholine receptor M2 (Cavia porcellus); test: Antagonist activity at muscarinic receptor M2 assessed as contraction of electrically-stimulated guinea pig left atria; conditions: for pKb: filed as antagonist; for Kb: read-out: pA2 (converted)
[9] = target: T4, Muscarinic acetylcholine receptor M2 (Homo sapiens, UniProt P08172); test: Binding affinity to human cloned muscarinic receptor M2 expressed in CHO cells; format: cell-based; method in brief: as §1
T4 sequence (P08172 whole entry): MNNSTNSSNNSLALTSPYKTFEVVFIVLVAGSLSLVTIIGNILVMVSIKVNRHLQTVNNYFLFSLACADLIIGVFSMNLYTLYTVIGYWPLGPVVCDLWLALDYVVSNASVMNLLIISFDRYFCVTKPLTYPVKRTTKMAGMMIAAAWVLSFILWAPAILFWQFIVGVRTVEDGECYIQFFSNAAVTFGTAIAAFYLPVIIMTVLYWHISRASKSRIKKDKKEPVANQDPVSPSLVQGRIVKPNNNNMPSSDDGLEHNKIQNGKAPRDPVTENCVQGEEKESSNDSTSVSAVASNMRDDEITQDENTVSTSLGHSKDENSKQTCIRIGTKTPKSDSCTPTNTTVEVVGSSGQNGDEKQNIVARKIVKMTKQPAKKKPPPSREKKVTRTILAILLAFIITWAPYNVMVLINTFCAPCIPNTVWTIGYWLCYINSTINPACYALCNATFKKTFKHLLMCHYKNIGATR

[10] = target: Muscarinic acetylcholine receptor M3 (Cavia porcellus, UniProt Q8VH26); test: as §2; format: functional, tissue-based; conditions: read-out: pA2 (converted); method in brief: as §3
Sequence of Muscarinic acetylcholine receptor M3 (Cavia porcellus, UniProt Q8VH26) (Q8VH26 whole entry): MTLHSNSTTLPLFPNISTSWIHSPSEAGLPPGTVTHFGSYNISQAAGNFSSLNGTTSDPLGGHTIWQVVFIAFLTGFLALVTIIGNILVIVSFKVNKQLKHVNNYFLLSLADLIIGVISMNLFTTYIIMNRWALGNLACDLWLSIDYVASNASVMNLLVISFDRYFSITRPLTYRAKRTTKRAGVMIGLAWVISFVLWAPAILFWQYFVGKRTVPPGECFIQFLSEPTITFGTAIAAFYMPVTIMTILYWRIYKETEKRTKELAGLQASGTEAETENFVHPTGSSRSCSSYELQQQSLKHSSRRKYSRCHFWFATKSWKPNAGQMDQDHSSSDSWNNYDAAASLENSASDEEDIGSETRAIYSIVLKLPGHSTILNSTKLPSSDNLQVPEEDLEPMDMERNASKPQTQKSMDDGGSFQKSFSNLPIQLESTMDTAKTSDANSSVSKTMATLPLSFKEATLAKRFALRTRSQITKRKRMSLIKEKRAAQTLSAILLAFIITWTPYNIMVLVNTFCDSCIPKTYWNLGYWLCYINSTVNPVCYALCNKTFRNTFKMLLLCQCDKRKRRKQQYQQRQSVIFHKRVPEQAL

Sequence of Muscarinic acetylcholine receptor M3 (Cavia porcellus) (Q8VH26 1-587): as the sequence (Q8VH26 whole entry) above
Sequence of Muscarinic acetylcholine receptor M3 (Homo sapiens, UniProt P20309) (P20309 whole entry): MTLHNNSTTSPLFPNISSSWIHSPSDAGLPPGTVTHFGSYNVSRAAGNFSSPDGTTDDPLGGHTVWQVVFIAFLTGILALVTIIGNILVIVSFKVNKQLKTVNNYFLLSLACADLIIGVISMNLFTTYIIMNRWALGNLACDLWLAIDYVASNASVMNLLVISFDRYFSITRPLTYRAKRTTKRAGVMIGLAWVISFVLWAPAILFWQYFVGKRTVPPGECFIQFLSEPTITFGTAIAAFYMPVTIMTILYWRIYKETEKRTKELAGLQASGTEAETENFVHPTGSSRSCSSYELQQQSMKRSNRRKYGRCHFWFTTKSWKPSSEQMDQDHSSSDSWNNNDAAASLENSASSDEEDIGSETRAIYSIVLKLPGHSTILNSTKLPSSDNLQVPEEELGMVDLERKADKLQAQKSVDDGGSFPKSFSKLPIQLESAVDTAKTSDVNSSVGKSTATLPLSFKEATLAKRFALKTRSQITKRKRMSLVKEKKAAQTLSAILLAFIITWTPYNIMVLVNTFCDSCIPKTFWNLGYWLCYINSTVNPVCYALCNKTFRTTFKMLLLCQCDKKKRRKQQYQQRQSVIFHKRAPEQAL

SMILES: CN1CCC[C@@H]1[C@@H]1CSC(c2ccccc2)(c2ccccc2)O1
- Ki [1]: 2 nM (antagonist)
- Ki [2]: 0.759 nM (antagonist)
- Ki [3]: 3.24 nM (antagonist)
- pKb [4]: 6.06
- pKb [5]: 8.66
- Ki [6]: 2.45 nM (antagonist)
- pKb [7]: 8.44
- pKb [8]: 7.97
- Ki [9]: 2.75 nM (antagonist)

SMILES: CN1CCC[C@@H]1[C@@H]1CS[C@](c2ccccc2)(C2CCCCC2)O1
- Ki [1]: 1 nM (antagonist)
- Ki [2]: 0.347 nM (antagonist)
- Ki [3]: 2 nM (antagonist)
- pKb [4]: 6.03
- pKb [5]: 9.16
- Ki [6]: 2.19 nM (antagonist)
- pKb [7]: 8.55
- pKb [8]: 8.07
- Ki [9]: 1.07 nM (antagonist)

SMILES: C[N+]1(C)[C@@H]2C[C@@H](OC(=O)[C@H](CO)c3ccccc3)C[C@H]1[C@@H]1O[C@@H]12 [METHSCOPOLAMINE]
- Kb [10]: 0.617 nM (antagonist)

SMILES: C[N+]1(C)CCC[C@@H]1[C@@H]1CS[C@@](c2ccccc2)(C2CCCCC2)O1
- Ki [1]: 0.708 nM (antagonist)
- Ki [2]: 0.501 nM (antagonist)
- Ki [3]: 0.776 nM (antagonist)
- pKb [4]: 6.47
- pKb [5]: 9.53
- Ki [6]: 0.912 nM (antagonist)
- pKb [7]: 8.79
- pKb [8]: 8.6
- Ki [9]: 0.832 nM (antagonist)

SMILES: CN1CCC[C@H]1[C@H]1CSC(c2ccccc2)(c2ccccc2)O1
- Ki [1]: 3.31 nM (antagonist)
- Ki [2]: 3.47 nM (antagonist)
- Ki [3]: 5.62 nM (antagonist)
- pKb [4]: 6.41
- pKb [5]: 7.93
- Ki [6]: 5.25 nM (antagonist)
- pKb [7]: 8.05
- pKb [8]: 7.58
- Ki [9]: 4.9 nM (antagonist)

SMILES: C[N+]1(C)CCC[C@H]1[C@H]1CS[C@](c2ccccc2)(C2CCCCC2)O1
- Ki [1]: 0.871 nM (antagonist)
- Ki [2]: 0.251 nM (antagonist)
- Ki [3]: 0.2 nM (antagonist)
- pKb [4]: 7.47
- pKb [5]: 9.52
- Ki [6]: 0.589 nM (antagonist)
- pKb [7]: 8.5
- Kb [8]: 4.27 nM (antagonist)
- Ki [9]: 0.776 nM (antagonist)

SMILES: CN1CCC[C@H]1[C@H]1CS[C@](c2ccccc2)(C2CCCCC2)O1
- Ki [1]: 1.2 nM (antagonist)
- Ki [2]: 1.48 nM (antagonist)
- Ki [3]: 2 nM (antagonist)
- pKb [4]: 5.92
- pKb [5]: 8.32
- Ki [6]: 1.7 nM (antagonist)
- pKb [7]: 7.7
- pKb [8]: 6.91
- Ki [9]: 4.27 nM (antagonist)

SMILES: C[N+]1(C)CCC[C@H]1[C@H]1CSC(c2ccccc2)(c2ccccc2)O1
- Ki [1]: 0.468 nM (antagonist)
- Ki [2]: 0.295 nM (antagonist)
- Ki [3]: 0.407 nM (antagonist)
- pKb [4]: 7.79
- pKb [5]: 9.56
- Ki [6]: 0.741 nM (antagonist)
- pKb [7]: 9.16
- pKb [8]: 8.78
- Ki [9]: 0.468 nM (antagonist)

SMILES: C[N+]1(C)CCC[C@@H]1[C@@H]1CS[C@](c2ccccc2)(C2CCCCC2)O1
- Ki [1]: 1.82 nM (antagonist)
- Ki [2]: 0.955 nM (antagonist)
- Ki [3]: 3.24 nM (antagonist)
- pKb [4]: 6.55
- pKb [5]: 8.49
- Ki [6]: 4.9 nM (antagonist)
- pKb [7]: 8.84
- pKb [8]: 8.54
- Ki [9]: 1.48 nM (antagonist)

SMILES: CN1CCC[C@@H]1[C@@H]1CS[C@@](c2ccccc2)(C2CCCCC2)O1
- Ki [1]: 1.26 nM (antagonist)
- Ki [2]: 0.912 nM (antagonist)
- Ki [3]: 1.2 nM (antagonist)
- pKb [4]: 5.98
- pKb [5]: 7.95
- Ki [6]: 1.45 nM (antagonist)
- pKb [7]: 7.65
- pKb [8]: 7.13
- Ki [9]: 4.47 nM (antagonist)

SMILES: C[N+]1(C)CCC[C@H]1[C@H]1CS[C@@](c2ccccc2)(C2CCCCC2)O1
- Ki [1]: 0.871 nM (antagonist)
- Ki [2]: 0.117 nM (antagonist)
- Ki [3]: 0.107 nM (antagonist)
- pKb [4]: 7.99
- pKb [5]: 9.97
- Ki [6]: 0.339 nM (antagonist)
- pKb [7]: 9.66
- Kb [8]: 1 nM (antagonist)
- Ki [9]: 0.955 nM (antagonist)

SMILES: C[N+](C)(C)C[C@@H]1CS[C@@](c2ccccc2)(C2CCCCC2)O1
- Ki [1]: 6.17 nM (antagonist)
- Ki [2]: 1.1 nM (antagonist)
- Ki [3]: 2.82 nM (antagonist)
- pKb [4]: 6.24
- pKb [5]: 8.81
- Ki [6]: 1.78 nM (antagonist)
- pKb [7]: 8.79
- pKb [8]: 8.47
- Ki [9]: 7.59 nM (antagonist)

SMILES: C[N+]1(C)CCC[C@@H]1[C@@H]1CSC(c2ccccc2)(c2ccccc2)O1
- Ki [1]: 3.47 nM (antagonist)
- Ki [2]: 2.34 nM (antagonist)
- Ki [3]: 3.47 nM (antagonist)
- pKb [4]: 6.52
- pKb [5]: 8.49
- Ki [6]: 5.01 nM (antagonist)
- pKb [7]: 8.26
- pKb [8]: 7.76
- Ki [9]: 3.39 nM (antagonist)

SMILES: CN1CCC[C@H]1[C@H]1CS[C@@](c2ccccc2)(C2CCCCC2)O1
- Ki [1]: 2.34 nM (antagonist)
- Ki [2]: 1.38 nM (antagonist)
- Ki [3]: 1.35 nM (antagonist)
- pKb [4]: 6.22
- pKb [5]: 7.41
- Ki [6]: 0.891 nM (antagonist)
- pKb [7]: 8.92
- pKb [8]: 8.82
- Ki [9]: 2.75 nM (antagonist)
